# IDH1 mut inh = inhibitors of IDH1 R132H reductase, primary screen, biochemical, plate reader, single point | inhibition, % at 10 µM | diaphorase/resazurin fluorescence, 60 min | 70,000 compounds, 0.18% hits; in the data active = inhibition above about 34%; inconclusive = no clear call, values can overlap the other calls; inactive = below about 11%;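 also: 0% = DMSO and 100% = no enzyme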
# Target sequence (O75874 whole entry R132H): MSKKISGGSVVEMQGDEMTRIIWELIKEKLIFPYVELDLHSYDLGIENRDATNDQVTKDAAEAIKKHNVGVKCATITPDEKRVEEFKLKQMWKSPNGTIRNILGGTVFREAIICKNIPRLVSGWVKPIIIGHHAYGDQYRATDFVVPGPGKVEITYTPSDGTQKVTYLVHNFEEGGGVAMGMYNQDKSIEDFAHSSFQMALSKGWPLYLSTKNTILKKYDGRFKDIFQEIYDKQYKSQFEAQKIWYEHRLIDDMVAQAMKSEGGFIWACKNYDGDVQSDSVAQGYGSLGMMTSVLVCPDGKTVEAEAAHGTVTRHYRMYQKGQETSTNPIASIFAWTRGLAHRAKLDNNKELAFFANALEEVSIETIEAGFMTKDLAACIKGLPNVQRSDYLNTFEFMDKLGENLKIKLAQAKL
# GASC1 inh = inhibitors of GASC-1 (KDM4C) histone demethylase, primary screen, biochemical, single concentration HTS; AID 720574, 2013; inhibition, % at 12.5 µM; 96,000 compounds, 0.15% hits; GST-KDM4C 2-372, H3K9me3 peptide, LANCE TR-FRET;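 active = mean replicate inhibition above about 25%, with at least 55% of replicates also reaching it, limit read from the data, passing the limit was not always enough; inconclusive = only one of those two conditions met; inactive = neither condition met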
#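 material = GST-tagged GASC-1 (JMJD2C) catalytic fragment, aa 2-372 | amount = enzyme final amount 10 nM | medium = HEPES buffer, pH 7.5, plus ascorbate | also added = H3K9me3 peptide substrate, Fe(II), 2-oxoglutarate | dosing = single dose | times = 30 min demethylation and 1 h detection at room temperature | detection = LANCE TR-FRET | read-out basis = Fall in 671/618 emission ratio as inhibition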
# T cruzi growth-1 = T. cruzi intracellular proliferation inhibitors, primary screen, cell-based, beta-gal Tulahuen parasites, NIH3T3 host, luminescence; T. cruzi beta-gal in NIH3T3, GalScreen luminescence, 90 h; inhibition, % at 8.34 µM; 77,000 compounds, 5.9% hits; AID 624255, 2012;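 active = mean inhibition above about 93%, with at least 55% of replicates each passing it, limit read from the data, passing the limit was not always enough; inconclusive = only one of those two conditions holds; inactive = neither condition holds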
# T cruzi growth-2 = T. cruzi intracellular proliferation inhibitors, confirmation, cell-based, NIH3T3 host, beta-gal parasite, luminescence, cherry-pick | shares compounds with T cruzi growth-1 | T. cruzi beta-gal in NIH3T3, GalScreen luminescence, 90 h | inhibition, % at 8.35 µM | 5,600 compounds, 72% hits;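 active = mean replicate inhibition above about 95% and at least 55% of replicates individually reaching it, limit read from the data; inconclusive = only one of the two criteria is met; inactive = neither criterion is met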
# T cruzi growth-3 = inhibitors of intracellular T. cruzi replication, confirmation, NIH3T3 host cells, beta-gal parasites, cherry-pick, set 2 | shares compounds with T cruzi growth-1 | T. cruzi beta-gal in NIH3T3, GalScreen luminescence, 90 h | inhibition, % at 2.09 µM | 5,600 compounds, 21% hits | AID 651740, 2012;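 active = mean inhibition above about 95%, with at least 55% of replicates also reaching it, limit read from the data; inconclusive = meets just one of the two conditions; inactive = meets neither condition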;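 also: plate controls were neutral control median for no effect and positive control median for full effect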
# 3T3 cytotox = cytotoxicity in mouse NIH/3T3 fibroblasts, confirmation, cytotoxicity control for T. cruzi proliferation inhibitor project, cell-based, cherry-pick, single point | cytotoxicity (signal decrease), % at 8.35 µM | AID 651742, 2012 | 5,600 compounds, 14% hits | NIH/3T3 viability, CellTiter-Glo ATP luminescence, 90 h | shares compounds with T cruzi growth-1;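 active = mean signal decrease across replicates above about 35% based on untreated-well scatter, with enough replicates individually passing, limit read from the data; inconclusive = no rule stated though some were filed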;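 also: 0% = median of neutral control wells and 100% = median of positive control wells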
# NIH3T3 tox 2 = NIH/3T3 fibroblast cytotoxicity, confirmation, cytotoxicity control, cell-based, cherry-pick, single point, set 2 | shares compounds with T cruzi growth-1 | NIH/3T3 viability, CellTiter-Glo ATP luminescence, 90 h | inhibition, % at 24.9 µM | 5,600 compounds, 56% hits;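 active = mean loss of cell viability signal at or above a set limit, and enough replicates individually reaching it; inconclusive = meets only the mean limit or only the replicate share; inactive = meets neither condition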;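 also: 0% = median of neutral control wells and 100% = median of positive control wells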
# * = called active by the depositor; ? = inconclusive; . = no result given. Many of the other results were omitted from the sample, so hits are more common in it than they were.
SMILES,IDH1 mut inh,GASC1 inh,T cruzi growth-1,T cruzi growth-2,T cruzi growth-3,3T3 cytotox,NIH3T3 tox 2
COCC(=O)N1CC[C@@H]2[C@@H](CO)N(C)c3ccc(-c4ccccc4)cc3[C@@H]21,.,4,98*,104*,56,-27,-20
N#Cc1ccccc1CSc1nnc(CN2CCOCC2)n1-c1ccccc1,0,.,.,.,.,.,.
CN(C)CC(=O)N1[C@@H](C#N)[C@@H](c2ccc(C#CC3CC3)cc2)[C@@H]1CO,.,1,89,.,.,.,.
COc1ccc(-n2c(Cn3ncc4ccccc4c3=O)n[nH]c2=S)cc1,0,.,.,.,.,.,.
COc1ccc(NC(=O)N(C)C[C@@H]2Oc3c(NC(=O)c4cnccn4)cccc3C(=O)N([C@@H](C)CO)C[C@@H]2C)cc1,0,0,-80,.,.,.,.
CC(Sc1nc(=O)cc(N)n1-c1ccccc1)C(=O)Nc1ccc(Cl)cc1 (stereo not given),1,.,.,.,.,.,.
Cc1ccccc1-c1ccc([C@@H]2[C@H](CO)N3CCCCN(C(=O)CN4CCOCC4)C[C@@H]23)cc1,.,2,101*,84,47,36*,32*
C[C@@H]1CN([C@@H](C)CO)C(=O)c2c(c3ccccc3n2C)-c2ccccc2CO[C@@H]1CN(C)S(=O)(=O)c1cn(C)cn1,-3,-1,?,8,-50,1,31*
O=C(NCc1ccco1)c1cncc(Br)c1,0,.,.,.,.,.,.
C[C@H](CO)N1C[C@H](C)[C@H](CN(C)C(=O)Nc2cccc3ccccc23)OCCCC[C@H](C)Oc2ccc(NS(=O)(=O)c3ccc(F)cc3)cc2C1=O,0,1,28,.,.,.,.
CCC(Sc1nc(C)cc(C)n1)C(=O)Nc1ccc(-c2nc3ccc(C)cc3s2)cc1 (stereo not given),0,.,.,.,.,.,.
COc1cccc(OCC(=O)Nc2ccc(Cl)cc2C(=O)O)c1,-1,.,.,.,.,.,.
COc1cccc(NC(=O)N[C@@H]2CC[C@@H](CC(=O)N3CCOCC3)O[C@H]2CO)c1,0,1,-16,.,.,.,.
Cc1ccc(S(=O)(=O)Nc2ccc3c(c2)C(=O)N([C@@H](C)CO)C[C@@H](C)[C@@H](CN(C)C(=O)Nc2cccc4ccccc24)OCCCC[C@@H](C)O3)cc1,2,-2,94,.,.,.,.
Cc1ccc(Oc2ccc(NC(=O)CCCC(=O)O)cc2)cc1C,0,.,.,.,.,.,.
CN1c2ccc(-c3cccc(F)c3)cc2[C@@H]2[C@@H](CCN2C(=O)C2CC2)[C@H]1CO,.,0,100*,102*,101*,22,91*
CCCNC(=O)N1[C@@H](C#N)[C@@H](c2ccc(C#Cc3cccc(F)c3)cc2)[C@@H]1CO,.,1,100*,103*,93,21,50*
CC[C@H]1C(=O)CC2C3CCC4C[C@@H](O)[C@]5(O)C[C@]4(CO5)C3CC[C@@]21C (stereo not given in full),1,.,.,.,.,.,.
COc1ccccc1C(=O)CC(=O)C(=O)Nc1sc2c(c1C#N)CCC2,0,.,.,.,.,.,.
C[C@H]1CN([C@@H](C)CO)S(=O)(=O)c2ccc(C#Cc3ccccn3)cc2O[C@@H]1CN(C)Cc1cccc(F)c1,.,-10,126*,98*,83,-32,70*
C[C@H]1CN([C@@H](C)CO)C(=O)c2cc(/C=C/c3ccccc3)cnc2O[C@@H]1CN(C)Cc1ccccc1F,0,-1,112*,111*,79,7,105*
C[C@@H]1CN([C@@H](C)CO)S(=O)(=O)c2ccc(-c3ccc(F)cc3)cc2O[C@@H]1CN(C)Cc1cccc(F)c1,-1,0,52,.,.,.,.
Cc1nc(SCc2csc(C)n2)c2c3c(sc2n1)CCCC3,0,.,.,.,.,.,.
CCCC#Cc1ccc2c(c1)O[C@H](CN(C)Cc1cccnc1)[C@@H](C)CN([C@@H](C)CO)S2(=O)=O,9,0,128*,102*,104*,43*,104*
Cn1cnc(S(=O)(=O)N2CC[C@@H]3[C@H]2c2cc(-c4ccc(F)cc4)ccc2N[C@@H]3CO)c1,.,0,62,.,.,.,.
SMILES,IDH1 mut inh,GASC1 inh,T cruzi growth-1,T cruzi growth-2,T cruzi growth-3,3T3 cytotox,NIH3T3 tox 2
Cc1ccccc1S(=O)(=O)N1CC[C@@H]2[C@H](CO)Nc3ccc(-c4cccc(C#N)c4)cc3[C@@H]21,.,-1,17,.,.,.,.
C[C@@H]1CN([C@@H](C)CO)C(=O)Cc2cc(N(C)C)ccc2O[C@H]1CN(C)Cc1ccc(Cl)c(Cl)c1,-1,8,107*,110*,64,11,107*
CN1C(=O)c2cc(NC(=O)Nc3ccc(Cl)cc3)ccc2OC[C@H]2O[C@@H](CC(=O)NCCN3CCCCC3)CC[C@H]21,.,0,-12,.,.,.,.
CCC(=O)N1C[C@@H]2[C@H](c3ccccc31)[C@@H](CO)N2C(=O)CC,.,-4,102*,7,3,-11,-13
Cc1c(Cl)cccc1NC(=O)CN(c1ccccc1)S(C)(=O)=O,0,.,.,.,.,.,.
N#Cc1c(NC(=O)CSc2nc(-c3ccccc3)cc(C(F)(F)F)n2)sc2c1CCCCC2,0,.,.,.,.,.,.
O=C(Cc1ccncc1)N1CC[C@@H]2[C@@H](CO)Nc3ccc(-c4cccc(F)c4)cc3[C@@H]21,.,1,.,.,.,.,.
CN1c2ccc(C3=CCCCC3)cc2[C@@H]2[C@@H](CCN2S(=O)(=O)c2ccccc2)[C@H]1CO,.,1,85,.,.,.,.
O=C(O)CCc1ccc(-c2ccccc2)n1-c1ccc([N+](=O)[O-])cc1,2,.,.,.,.,.,.
O=C(C[C@H]1CC[C@@H]2[C@H](COC[C@@H](O)CN2Cc2ccc(Cl)cc2)O1)Nc1nccs1,.,0,30,.,.,.,.
Cc1ccc(S(=O)(=O)Nc2ccc3c(c2)C(=O)N([C@@H](C)CO)C[C@@H](C)[C@H](CN(C)S(=O)(=O)c2ccccc2)OCCCC[C@@H](C)O3)cc1,-2,0,105*,106*,72,7,23
C[C@@H]1CCCCO[C@@H](CN(C)Cc2ccc3c(c2)OCO3)[C@H](C)CN([C@@H](C)CO)C(=O)c2cc(NC(=O)c3ccncc3)ccc2O1,2,-1,41,.,.,.,.
COc1ccc(-c2ccc([C@H]3[C@H](C#N)N(C(=O)c4cccnc4)[C@H]3CO)cc2)cc1,.,-1,107*,108*,34,-3,31*
N#C/C(=C\c1ccc(C2=CCOc3ccccc32)s1)S(=O)(=O)c1ccccc1,0,.,.,.,.,.,.
CCS(=O)(=O)N1CCCCN2[C@H](C1)[C@H](c1ccc(-c3cccc(C#N)c3)cc1)[C@@H]2CO,.,0,107*,25,-15,11,20

# Bioassay records from PubChem.
